Compound activity: PubChem, several laboratories
In the library only some 6% were active in any assay of this set; here they are far more common.
Ecoli WT expand = blocks growth of wild type E. coli BW25113 | OD600 absorbance | growth inhibition, % at 100 µM | 98,000 compounds, 0.15% hits | AID 710;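 active means growth inhibition above about 50% at one test dose, limit read from the data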;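 further: growth measured after 20 h incubation at 37 °C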
PostGolgi ctrl = inhibits growth of the yeast control strain. efflux-deficient yeast background strain, growth absorbance A615, 16 h. inhibition, % at 10 µM. 98,000 compounds, 5% hits
PostGolgi yeast = growth inhibition of a yeast mutant, post-Golgi transport screen; post-Golgi transport phenotypic cell assay; inhibition, % at 10 µM; 98,000 compounds, 0.9% hits; AID 739;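 further: yeast cells grown in 1536-well plates; yeast grown about 18 h at 30C before absorbance read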
Ecoli tolC = growth inhibitors of E. coli BW25113 tolC mutant | OD615 | growth inhibition, % at 10 µM (by protocol) | 65,000 compounds, 2.2% hits | AID 573;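 active means growth inhibition at or above a cutoff equal to the mean over every tested compound plus 3 SD, cut at about 60% in these data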;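 further: growth measured after 20 h incubation at 37 °C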
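Doses: one dose of 10 µM final / Material: E. coli BW25113 ΔtolC::kan, tolC deletion mutant strain / Buffer or medium: LB with kanamycin 50 µg/mL / Evaluation: percent growth inhibition / Detection: optical density read at 615 nm / Incubation: 37 °C, 20 h exposure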
EphB4 antag = blocks human EphB4 binding to ephrin-B2; P54760; EphB4 LBD / TNYL-RAW-Alexa532 peptide, fluorescence polarization; inhibition, % at 7 µM; 97,000 compounds, 0.15% hits; AID 720;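 active means inhibition above the screen-wide mean inhibition plus 3 SD, cut at about 15% in these data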
Target sequence (P54760 whole entry, looked up, the tested form may be a part): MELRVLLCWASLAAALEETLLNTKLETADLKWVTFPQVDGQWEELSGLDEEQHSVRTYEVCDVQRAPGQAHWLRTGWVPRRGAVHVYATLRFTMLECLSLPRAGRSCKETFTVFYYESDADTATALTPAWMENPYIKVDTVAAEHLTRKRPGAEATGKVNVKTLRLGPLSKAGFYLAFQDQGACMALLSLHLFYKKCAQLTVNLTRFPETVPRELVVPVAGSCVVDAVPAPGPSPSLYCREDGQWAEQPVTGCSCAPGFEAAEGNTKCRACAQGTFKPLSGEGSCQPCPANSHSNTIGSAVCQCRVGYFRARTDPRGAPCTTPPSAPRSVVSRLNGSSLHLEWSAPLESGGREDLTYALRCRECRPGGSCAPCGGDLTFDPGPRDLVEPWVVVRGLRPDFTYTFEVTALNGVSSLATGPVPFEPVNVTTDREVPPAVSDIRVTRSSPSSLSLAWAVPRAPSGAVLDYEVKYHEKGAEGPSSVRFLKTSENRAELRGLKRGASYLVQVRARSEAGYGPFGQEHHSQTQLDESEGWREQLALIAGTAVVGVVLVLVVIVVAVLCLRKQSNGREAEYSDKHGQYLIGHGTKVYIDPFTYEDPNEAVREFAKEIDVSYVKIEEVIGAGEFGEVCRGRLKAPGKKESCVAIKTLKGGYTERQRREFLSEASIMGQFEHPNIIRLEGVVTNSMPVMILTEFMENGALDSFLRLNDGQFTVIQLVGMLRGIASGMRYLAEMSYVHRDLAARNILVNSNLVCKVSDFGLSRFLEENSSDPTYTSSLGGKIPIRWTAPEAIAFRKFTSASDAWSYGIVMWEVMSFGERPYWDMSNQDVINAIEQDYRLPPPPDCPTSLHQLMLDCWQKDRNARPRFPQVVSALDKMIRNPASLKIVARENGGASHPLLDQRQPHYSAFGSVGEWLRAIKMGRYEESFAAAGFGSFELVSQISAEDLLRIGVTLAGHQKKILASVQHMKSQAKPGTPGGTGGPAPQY
Of the large screens only hits and unclear results are named; the others gave an inactive call. Unless noted, no stated cut-off is given here; in the data, active means inhibition above about 30%; inactive means the rest.

O=C1C(=O)c2ccccc2-c2ccccc21	PostGolgi ctrl 38 (no result: Ecoli tolC)
CC1=[N+]([O-])C2(N)CCc3nonc3C2(O)C1 (configuration not stated)	none (no result: EphB4 antag)
O=c1[nH]c(=S)n(Cc2ccco2)c(O)c1C=NCc1cccs1	PostGolgi ctrl 36 (no result: Ecoli tolC)
Fc1ccc(C2=CCN(C(c3cccs3)c3nnnn3CCc3ccccc3)CC2)cc1 (configuration not stated)	PostGolgi ctrl 43 (no result: Ecoli tolC)
CC(=NCCC1=CCCCC1)c1c(O)[nH]c(=O)[nH]c1=O	none
CCCCN1C(=O)NC(=O)C2(Cc3c(nc4c(C)cccn4c3=O)N3CCc4ccccc4C32)C1=O (configuration not stated)	PostGolgi ctrl 39, Ecoli tolC 98
Nc1c(C(=O)NC2CCCC2)c2nc3ccccc3nc2n1CC1CCCO1 (configuration not stated)	PostGolgi ctrl 62
O=C(Nc1cccnc1)c1c(O)c2c(n(Cc3ccccc3)c1=O)CCCC2	PostGolgi ctrl 38
COc1ccccc1OCC(=O)Nc1ccc(Cl)cc1C(=O)c1ccccc1	PostGolgi ctrl 40 (no result: Ecoli tolC)
Cc1cc(C)n(CCOC(=O)C2C(C=C(Cl)Cl)C2(C)C)n1 (configuration not stated)	none
COc1nc(NC(C)C)nc(NC(C)C)n1	none (no result: Ecoli tolC)
CC(C)OC(=O)c1c(N)n(Cc2ccco2)c2nc3ccccc3nc12	PostGolgi ctrl 35
Cc1ccc2c(c1)CC1(CN2C)C(=O)NC(=O)N(CCC2=CCCCC2)C1=O (configuration not stated)	PostGolgi ctrl 40
CCN(c1ccc(C(O)(C(=O)OC)C(F)(F)F)cc1)S(=O)(=O)c1ccc(C)cc1 (configuration not stated)	PostGolgi ctrl 35 (no result: Ecoli tolC)
Cc1ccc2nc3c(cc2c1)CC1(C(=O)N(C)C(=O)N(C)C1=O)C1CCCCN31 (configuration not stated)	none
O=C(Cn1ncc2c3ccccc3n(Cc3ccc(F)cc3)c2c1=O)N1CCC2(CC1)OCCO2	none
N#Cc1ccccc1Cn1cc(C(=O)c2cccs2)c2ccccc21	PostGolgi yeast 57
CCCCCCn1c(=O)c(C(=O)Nc2ccncc2)c(O)c2ccccc21	none (no result: Ecoli WT expand, PostGolgi ctrl, PostGolgi yeast, EphB4 antag)
Cc1nc2ccccc2n1C1CCN(Cc2nnnn2CCc2ccccc2)CC1	PostGolgi ctrl 39
O=C1C(c2ccccc2)=C(N2CC2)c2ccccc21	none (no result: Ecoli tolC)
COC(=O)C(O)(c1ccc(N(C)S(=O)(=O)c2ccccc2)cc1)C(F)(F)F (configuration not stated)	none (no result: EphB4 antag)
O=C(Cc1ccccc1)Oc1cccc(N2C(=O)CCC2=O)c1	PostGolgi ctrl 33
CC(=NCc1cccnc1)c1c(O)n(-c2ccccc2C)c(=O)[nH]c1=O	none (no result: Ecoli tolC)
O=C(Nc1ccncc1)c1c(O)c2ccccc2n(Cc2ccccc2)c1=O	none (no result: Ecoli WT expand, PostGolgi ctrl, PostGolgi yeast, EphB4 antag)
CCN1CC=C(c2c[nH]c3ccccc23)CC1	none
O=C(Oc1c(Cl)cc(Cl)c2ccccc12)N1CCCCC1	PostGolgi ctrl 37 (no result: Ecoli tolC)
CCN(CC)c1ccc(CN2CC=C(c3ccc(F)cc3)CC2)cc1	PostGolgi yeast 60 (no result: Ecoli tolC)
O=C(Cc1ccccc1)OCCN1CCCCC1	none
OC1(CN2CCOCC2)C2CC3CC(C2)CC1C3 (configuration not stated)	none
CCC(C)(C)n1nnnc1C(c1cccs1)N1CC=C(c2ccc(F)cc2)CC1 (configuration not stated)	PostGolgi ctrl 41
Cc1ccc2nc3c(cc2c1)CC1(C(=O)N(C)C(=O)N(C)C1=O)C1COCCN31 (configuration not stated)	PostGolgi ctrl 32
CCN1CCN(C(=O)COc2ccc3c(c2)C(=O)CC2(CCN(C(C)=O)CC2)O3)CC1	none (no result: Ecoli tolC)
O=c1[nH]c(=O)n(Cc2ccco2)c(O)c1C=NCc1cccs1	none
O=C(c1cc(-c2ccc(Cl)cc2)n(-c2ccc(Cl)cc2Cl)n1)N1CCOCC1	PostGolgi ctrl 33 (no result: Ecoli tolC)
CC(C)(C)n1c(O)c(C=Nc2ccc3c(c2)CCC3)c(=O)[nH]c1=O	PostGolgi ctrl 45, Ecoli tolC 82
CCC(=NCc1ccc(F)cc1)c1c(O)n(C)c(=O)n(C)c1=O	none
CN1/C(=C\C=C\C2=[N+](C)c3ccc4ccccc4c3C2(C)C)C(C)(C)c2ccccc21	Ecoli WT expand 84, PostGolgi ctrl 100, PostGolgi yeast 101 (no result: Ecoli tolC)
CC(C)C12CN3CC(C(C)C)(CN(C1)C3c1cccnc1)C2=O (configuration not stated)	none (no result: Ecoli tolC)
COc1ccccc1OCCCn1cc(C(=O)c2ccco2)c2ccccc21	PostGolgi ctrl 49
c1ccc(CCn2nnnc2CN2CCC(n3nnc4ccccc43)CC2)cc1	none (no result: EphB4 antag)
CCCCCCCSc1cc(OC)c(CCN(C)C)cc1OC	Ecoli WT expand 67, PostGolgi ctrl 84 (no result: Ecoli tolC)
CC(C)CNC(=O)c1c(N)n(Cc2ccco2)c2nc3ccccc3nc12	PostGolgi ctrl 55 (no result: Ecoli tolC)
Cc1ccc(C2N(c3cc(C)on3)C(=O)C3CCCN32)cc1 (configuration not stated)	none
CCCC1COC(Cn2cncn2)(c2ccc(Cl)cc2Cl)O1 (configuration not stated)	PostGolgi ctrl 96, PostGolgi yeast 85 (no result: Ecoli tolC)
CCCCn1c(=O)c(C(=O)Nc2ccccc2S(N)(=O)=O)c(O)c2ccccc21	Ecoli tolC 98 (no result: EphB4 antag)
O=C(Nc1ccc(Cl)cc1C(=O)c1ccccc1)c1ccccc1	none (no result: Ecoli tolC)
O=C1C2CCN(CC2)C1Cc1ccc(OCCOc2ccccc2)cc1 (configuration not stated)	PostGolgi ctrl 43
CCn1c(=O)cc(SCC(=O)N2CCC3(CC2)OCCO3)c2ccccc21	none
ClCCNc1nc2ccc(Cl)cc2[nH]1	Ecoli WT expand 54 (no result: Ecoli tolC)
CCOC(=O)C(C)(CC)NC(=O)CSP(=S)(OCC)OCC (configuration not stated)	none (no result: Ecoli tolC)
COC(=NC1CCCC1)C(O)c1c[nH]c2ccccc12 (configuration not stated)	none (no result: Ecoli WT expand, PostGolgi ctrl, PostGolgi yeast)
O=c1[nH]c(=O)n(CCC2=CCCCC2)c(O)c1C=Nc1cccc(F)c1	none (no result: Ecoli tolC)
O=C(COc1ccc(Cl)cc1Cl)N1CCN(C/C=C/c2ccccc2)CC1	PostGolgi ctrl 66, PostGolgi yeast 104 (no result: Ecoli tolC)
O=P(C(c1c[nH]c2ccccc12)N1CCOCC1)(N1CCOCC1)N1CCOCC1 (configuration not stated)	none
COc1cc(C)c(CN2CCN(c3ccccc3)CC2)cc1C	none
CCOC(=O)C(O)(c1ccc(N(CC)S(=O)(=O)c2ccc(C)cc2)cc1)C(F)(F)F (configuration not stated)	none (no result: Ecoli tolC)
CN1CCc2nc3sc(C(=O)NC(C)(C)C)c(N)c3cc2C1	PostGolgi ctrl 68, PostGolgi yeast 96 (no result: Ecoli tolC)
CCCNC(=O)c1c(N)n(Cc2ccco2)c2nc3ccccc3nc12	none (no result: Ecoli tolC)
Cc1ccc2c(c1)CC1(CN2C)C(=O)NC(=O)N(C(C)C)C1=O (configuration not stated)	none
CC1(C)CC(=O)C(C=NCCN2CCN(C(=O)Cc3ccc(F)cc3)CC2)=C(O)C1	none (no result: EphB4 antag)
COC(=O)C(O)(c1ccc(NC(=S)NC(=O)c2ccccc2)cc1)C(F)(F)F (configuration not stated)	PostGolgi ctrl 33 (no result: Ecoli tolC)
Cc1cccc(C)c1NC1=NCCCCS1	none
